ChEMBL document CHEMBL3352613, “Crystal Structures and Structure-Activity Relationships of Imidazothiazole Derivatives as IDO1 Inhibitors” (ACS Med Chem Lett, 2014)

target: Indoleamine 2,3-dioxygenase 1 (Homo sapiens, UniProt P14902); test: Inhibition of human IDO1 assessed as reduction in convertion of N-formylkynurenine to kynurenine incubated for 30 mins
Method in brief: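 IC50 values were taken as the mean of at least two independent assays.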

Indoleamine 2,3-dioxygenase 1, sequence (P14902 whole entry): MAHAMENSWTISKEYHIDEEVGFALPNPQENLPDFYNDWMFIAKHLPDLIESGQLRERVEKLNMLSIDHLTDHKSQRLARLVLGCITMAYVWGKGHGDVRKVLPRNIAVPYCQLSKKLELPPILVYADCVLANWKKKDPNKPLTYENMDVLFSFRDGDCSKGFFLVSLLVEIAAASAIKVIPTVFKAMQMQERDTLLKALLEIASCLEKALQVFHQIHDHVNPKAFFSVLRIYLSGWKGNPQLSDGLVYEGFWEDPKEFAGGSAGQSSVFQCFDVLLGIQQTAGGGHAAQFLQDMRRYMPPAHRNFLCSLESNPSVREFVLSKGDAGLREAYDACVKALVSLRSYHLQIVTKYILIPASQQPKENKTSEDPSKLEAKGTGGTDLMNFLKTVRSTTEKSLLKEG

**Q.** How did the IC50 turn out when `CCOC(=O)c1cnc2scc(-c3ccc(C)cc3)n12` was run?
**A.** Its IC50 is 18 µM.

**Q.** For `CCOC(=O)c1cnc2scc(-c3cccc(C)c3)n12`, which IC50 is on record?
**A.** The IC50 was over 100 µM.

**Q.** With `CCOC(=O)c1cnc2scc(-c3ccccc3C)n12` as the compound, how does the IC50 read?
**A.** Its IC50 is over 100 µM.

**Q.** For `CCOC(=O)c1cnc2scc(-c3ccccc3)n12`, which IC50 is on record?
**A.** The IC50 was over 100 µM.

**Q.** With `CCOC(=O)c1cnc2scc(C3=CCCCC3)n12` as the compound, how does the IC50 read?
**A.** The IC50 was over 100 µM.

**Q.** How did the IC50 turn out when `CCOC(=O)c1cnc2scc(-c3ccc(CC)cc3)n12` was run?
**A.** Its IC50 is 24 µM.

**Q.** How did the IC50 turn out when `CCOC(=O)c1cnc2scc(-c3ccc(OC)cc3)n12` was run?
**A.** The IC50 was 56 µM.

**Q.** With `CCOC(=O)c1cnc2scc(-c3ccc(Cl)cc3)n12` as the compound, how does the IC50 read?
**A.** Its IC50 is 8.1 µM.

**Q.** `CCOC(=O)c1cnc2scc(-c3ccc(Br)cc3)n12` was tested. Which IC50 did it give?
**A.** The IC50 was 5.5 µM.

**Q.** For `CCOC(=O)c1cnc2scc(Cc3ccccc3)n12`, which IC50 is on record?
**A.** Its IC50 is over 100 µM.

**Q.** `CCOC(=O)c1cnc2sc3ccccc3n12` was tested. Which IC50 did it give?
**A.** Its IC50 is over 100 µM.

**Q.** With `Cc1ccc(-c2csc3ncc(C(=O)NCCc4ccccc4)n23)cc1` as the compound, how does the IC50 read?
**A.** The IC50 was 3.5 µM.

**Q.** Which IC50 does the source give for `Cc1ccc(-c2csc3ncc(C(=O)NCCc4cccc(Cl)c4)n23)cc1` here?
**A.** The IC50 was 1.9 µM.

**Q.** With `Cc1ccc(-c2csc3ncc(C(=O)NCCc4ccc5c(c4)OCO5)n23)cc1` as the compound, how does the IC50 read?
**A.** The IC50 was 3.6 µM.

**Q.** `O=C(NCc1cnc2scc(-c3ccc(Br)cc3)n12)Nc1ccccc1` was tested. Which IC50 did it give?
**A.** The IC50 was 0.22 µM.

**Q.** For `O=C(NCc1ccccc1)NCc1cnc2scc(-c3ccc(Br)cc3)n12`, which IC50 is on record?
**A.** Its IC50 is 0.75 µM.

**Q.** Which IC50 does the source give for `O=C(NCc1cnc2scc(-c3ccc(Br)cc3)n12)NC1CCCCC1` here?
**A.** The IC50 was 1.8 µM.

**Q.** Which IC50 does the source give for `O=C(NCc1cnc2scc(-c3ccc(Br)cc3)n12)Nc1ccc2c(c1)OCO2` here?
**A.** The IC50 was 0.12 µM.

**Q.** For `COc1cccc(NC(=O)NCc2cnc3scc(-c4ccc(Br)cc4)n23)c1`, which IC50 is on record?
**A.** The IC50 was 0.16 µM.

**Q.** With `COc1ccc(NC(=O)NCc2cnc3scc(-c4ccc(Br)cc4)n23)cc1` as the compound, how does the IC50 read?
**A.** The IC50 was 0.19 µM.

**Q.** For `N#Cc1ccc(NC(=O)NCc2cnc3scc(-c4ccc(Br)cc4)n23)cc1`, which IC50 is on record?
**A.** Its IC50 is 0.077 µM.

**Q.** With `Cc1ccc(-c2csc3nnc(SCC(=O)Nc4ccc5c(c4)OCO5)n23)cc1` as the compound, how does the IC50 read?
**A.** Its IC50 is 3 µM.

**Q.** Which IC50 does the source give for `Cc1ccc(-c2csc3ncc(C)n23)cc1` here?
**A.** Its IC50 is 1.3 µM.
